Reference: the M2OR odorant receptor database
Residue numbers refer to the chain shown, from its start.

Key:
Conditions in all cases: stereoisomer not certain
OR5K3 (Homo sapiens) = target: T1, OR5K3 (Homo sapiens) (UniProt A6NET4)
T1 sequence (whole entry): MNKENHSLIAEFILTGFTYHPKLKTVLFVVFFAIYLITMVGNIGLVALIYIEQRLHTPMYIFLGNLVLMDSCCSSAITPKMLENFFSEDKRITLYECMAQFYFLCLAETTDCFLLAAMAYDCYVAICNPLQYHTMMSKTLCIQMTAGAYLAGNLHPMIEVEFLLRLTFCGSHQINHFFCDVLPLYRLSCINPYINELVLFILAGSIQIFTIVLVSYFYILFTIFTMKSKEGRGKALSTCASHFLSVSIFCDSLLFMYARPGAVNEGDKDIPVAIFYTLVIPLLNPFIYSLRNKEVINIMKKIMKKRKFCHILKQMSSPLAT
Method in brief: (§1)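 Values were gathered from published papers (main text and supplementary material), with extra details requested from the original authors when needed, and checked for typos and inconsistencies. Each receptor–molecule pair is called responsive (active) if the original authors judged the measured signal statistically different from baseline, and non-responsive (inactive) otherwise. Assay methods varied by source, often transient mammalian cell-line luciferase assays. Recorded details include cell line, G-protein, co-transfected protein and tags.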

OR5K4 (Homo sapiens) = target: T2, OR5K4 (Homo sapiens) (UniProt A6NMS3)
T2 sequence (whole entry): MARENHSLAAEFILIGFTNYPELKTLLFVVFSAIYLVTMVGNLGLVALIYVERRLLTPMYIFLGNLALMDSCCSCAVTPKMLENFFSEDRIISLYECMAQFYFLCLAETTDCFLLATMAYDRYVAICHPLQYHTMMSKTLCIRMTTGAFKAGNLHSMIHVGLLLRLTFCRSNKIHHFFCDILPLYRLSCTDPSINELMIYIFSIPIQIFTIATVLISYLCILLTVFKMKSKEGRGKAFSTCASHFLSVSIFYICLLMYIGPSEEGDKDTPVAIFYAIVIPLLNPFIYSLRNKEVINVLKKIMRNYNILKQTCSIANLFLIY
Method in brief: as §1

OR5L1 (Homo sapiens) = target: T3, OR5L1 (Homo sapiens) (UniProt Q8NGL2)
T3 sequence (whole entry): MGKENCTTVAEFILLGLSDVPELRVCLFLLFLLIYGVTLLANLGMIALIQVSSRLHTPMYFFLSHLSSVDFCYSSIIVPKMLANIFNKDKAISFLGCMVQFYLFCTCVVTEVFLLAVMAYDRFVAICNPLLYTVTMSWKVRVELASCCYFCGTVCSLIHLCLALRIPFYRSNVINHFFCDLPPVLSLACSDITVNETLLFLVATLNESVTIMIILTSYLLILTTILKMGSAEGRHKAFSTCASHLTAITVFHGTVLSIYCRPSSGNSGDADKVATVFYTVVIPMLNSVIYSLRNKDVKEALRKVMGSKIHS
Method in brief: as §1

OR5L2 (Homo sapiens) = target: T4, OR5L2 (Homo sapiens) (UniProt Q8NGL0)
T4 sequence (whole entry): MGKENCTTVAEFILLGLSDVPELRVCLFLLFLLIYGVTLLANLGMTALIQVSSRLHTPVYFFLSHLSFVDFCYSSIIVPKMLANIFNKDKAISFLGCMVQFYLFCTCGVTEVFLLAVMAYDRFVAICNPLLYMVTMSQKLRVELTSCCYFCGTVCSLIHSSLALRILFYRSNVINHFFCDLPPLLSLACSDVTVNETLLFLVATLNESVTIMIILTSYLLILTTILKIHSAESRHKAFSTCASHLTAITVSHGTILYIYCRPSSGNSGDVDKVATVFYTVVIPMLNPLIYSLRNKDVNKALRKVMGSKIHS
Method in brief: as §1

OR5M1 (Homo sapiens) = target: T5, OR5M1 (Homo sapiens) (UniProt Q8NGP8)
T5 sequence (whole entry): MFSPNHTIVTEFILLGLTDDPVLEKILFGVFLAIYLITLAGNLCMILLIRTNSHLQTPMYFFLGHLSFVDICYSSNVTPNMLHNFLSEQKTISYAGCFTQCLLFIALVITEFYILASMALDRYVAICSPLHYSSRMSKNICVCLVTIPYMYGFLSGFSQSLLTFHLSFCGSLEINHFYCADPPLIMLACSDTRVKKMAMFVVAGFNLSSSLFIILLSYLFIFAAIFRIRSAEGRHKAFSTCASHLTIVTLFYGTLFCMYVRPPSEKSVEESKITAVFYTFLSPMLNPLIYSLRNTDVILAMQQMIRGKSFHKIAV
Method in brief: as §1

OR5M1 T295R M301I = tested on: T6, OR5M1 T295R M301I
T6 sequence (whole entry): T5 sequence (whole entry) with T295R, M301I
Method in brief: as §1

OR5M10 (Homo sapiens) = target: T7, OR5M10 (Homo sapiens) (UniProt Q6IEU7)
T7 sequence (whole entry): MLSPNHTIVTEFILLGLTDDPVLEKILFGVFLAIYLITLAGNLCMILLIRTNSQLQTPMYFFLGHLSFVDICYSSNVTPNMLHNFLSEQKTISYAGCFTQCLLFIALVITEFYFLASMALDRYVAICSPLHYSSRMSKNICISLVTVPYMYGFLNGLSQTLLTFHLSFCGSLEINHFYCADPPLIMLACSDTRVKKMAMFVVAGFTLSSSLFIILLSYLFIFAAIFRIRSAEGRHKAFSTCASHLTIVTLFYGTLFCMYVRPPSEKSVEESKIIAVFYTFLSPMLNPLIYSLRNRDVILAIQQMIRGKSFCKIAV
Method in brief: as §1

OR5M11 (Homo sapiens) = target: T8, OR5M11 (Homo sapiens) (UniProt Q96RB7)
T8 sequence (whole entry): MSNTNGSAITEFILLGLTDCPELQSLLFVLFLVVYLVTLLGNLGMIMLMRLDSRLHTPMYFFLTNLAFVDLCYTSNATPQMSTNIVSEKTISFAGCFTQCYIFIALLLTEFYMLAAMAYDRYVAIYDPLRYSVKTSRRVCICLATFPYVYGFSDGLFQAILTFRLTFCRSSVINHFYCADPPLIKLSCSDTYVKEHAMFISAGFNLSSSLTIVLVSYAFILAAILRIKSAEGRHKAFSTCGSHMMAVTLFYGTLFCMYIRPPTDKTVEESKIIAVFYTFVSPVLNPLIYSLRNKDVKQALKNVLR
Method in brief: as §1

OR5M3 (Homo sapiens) = target: T9, OR5M3 (Homo sapiens) (UniProt Q8NGP4)
T9 sequence (whole entry): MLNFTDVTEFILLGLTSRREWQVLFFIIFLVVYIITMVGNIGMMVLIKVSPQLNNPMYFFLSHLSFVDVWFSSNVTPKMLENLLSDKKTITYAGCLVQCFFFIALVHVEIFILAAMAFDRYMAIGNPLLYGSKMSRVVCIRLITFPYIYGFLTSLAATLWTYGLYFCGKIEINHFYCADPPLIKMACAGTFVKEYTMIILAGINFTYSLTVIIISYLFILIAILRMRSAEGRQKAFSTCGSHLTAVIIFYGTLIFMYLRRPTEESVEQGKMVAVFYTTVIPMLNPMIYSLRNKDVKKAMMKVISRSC
Method in brief: as §1

OR5M3 N3Y A156T = tested on: T10, OR5M3 N3Y A156T
T10 sequence (whole entry): T9 sequence (whole entry) with N3Y, A156T
Method in brief: as §1

SMILES: CC1=NC(C)C(C)S1 (stereo not drawn)
- odorant receptor agonist call (OR5K3 (Homo sapiens)): inactive
- odorant receptor agonist call (OR5K4 (Homo sapiens)): inactive
- odorant receptor agonist call (OR5L1 (Homo sapiens)): inactive
- odorant receptor agonist call (OR5L2 (Homo sapiens)): inactive
- odorant receptor agonist call (OR5M1 (Homo sapiens)): inactive
- odorant receptor agonist call (OR5M1 T295R M301I): inactive
- odorant receptor agonist call (OR5M10 (Homo sapiens)): inactive
- odorant receptor agonist call (OR5M11 (Homo sapiens)): inactive
- odorant receptor agonist call (OR5M3 (Homo sapiens)): inactive
- odorant receptor agonist call (OR5M3 N3Y A156T): inactive

SMILES: Cc1nccnc1C
- odorant receptor agonist call (OR5K3 (Homo sapiens)): inactive
- odorant receptor agonist call (OR5K4 (Homo sapiens)): inactive

SMILES: CCC(S)C(C)CO (stereo not drawn)
- odorant receptor agonist call (OR5K3 (Homo sapiens)): inactive
- odorant receptor agonist call (OR5K4 (Homo sapiens)): inactive
- odorant receptor agonist call (OR5L1 (Homo sapiens)): inactive
- odorant receptor agonist call (OR5L2 (Homo sapiens)): inactive
- odorant receptor agonist call (OR5M1 (Homo sapiens)): inactive
- odorant receptor agonist call (OR5M10 (Homo sapiens)): inactive
- odorant receptor agonist call (OR5M11 (Homo sapiens)): inactive
- odorant receptor agonist call (OR5M3 (Homo sapiens)): inactive

SMILES: CC1CCCCCCCCCCCCC(=O)C1 (stereo not drawn)
- odorant receptor agonist call (OR5K3 (Homo sapiens)): inactive
- odorant receptor agonist call (OR5K4 (Homo sapiens)): inactive
- odorant receptor agonist call (OR5L1 (Homo sapiens)): inactive
- odorant receptor agonist call (OR5M1 (Homo sapiens)): inactive
- odorant receptor agonist call (OR5M10 (Homo sapiens)): inactive
- odorant receptor agonist call (OR5M11 (Homo sapiens)): inactive
- odorant receptor agonist call (OR5M3 (Homo sapiens)): inactive

SMILES: Cc1cncc(C)n1
- odorant receptor agonist call (OR5K3 (Homo sapiens)): inactive
- odorant receptor agonist call (OR5K4 (Homo sapiens)): inactive

SMILES: CCc1nccnc1CC
- odorant receptor agonist call (OR5K3 (Homo sapiens)): inactive
- odorant receptor agonist call (OR5K4 (Homo sapiens)): inactive

SMILES: CC(=O)c1cnccn1
- odorant receptor agonist call (OR5K3 (Homo sapiens)): inactive
- odorant receptor agonist call (OR5K4 (Homo sapiens)): inactive
- odorant receptor agonist call (OR5M3 (Homo sapiens)): inactive

SMILES: Cc1cnccn1
- odorant receptor agonist call (OR5K3 (Homo sapiens)): inactive
- odorant receptor agonist call (OR5K4 (Homo sapiens)): inactive

SMILES: CCCCCC(S)C(C)CO (stereo not drawn)
- odorant receptor agonist call (OR5K3 (Homo sapiens)): inactive
- odorant receptor agonist call (OR5K4 (Homo sapiens)): inactive
- odorant receptor agonist call (OR5L1 (Homo sapiens)): inactive
- odorant receptor agonist call (OR5L2 (Homo sapiens)): inactive
- odorant receptor agonist call (OR5M1 (Homo sapiens)): inactive
- odorant receptor agonist call (OR5M10 (Homo sapiens)): inactive
- odorant receptor agonist call (OR5M11 (Homo sapiens)): inactive
- odorant receptor agonist call (OR5M3 (Homo sapiens)): inactive

SMILES: CCc1nccnc1C
- odorant receptor agonist call (OR5K3 (Homo sapiens)): inactive
- odorant receptor agonist call (OR5K4 (Homo sapiens)): inactive

SMILES: CCCC(S)CCOC(C)=O (stereo not drawn)
- odorant receptor agonist call (OR5K3 (Homo sapiens)): inactive
- odorant receptor agonist call (OR5K4 (Homo sapiens)): inactive
- odorant receptor agonist call (OR5L1 (Homo sapiens)): inactive
- odorant receptor agonist call (OR5L2 (Homo sapiens)): inactive
- odorant receptor agonist call (OR5M1 (Homo sapiens)): inactive
- odorant receptor agonist call (OR5M1 T295R M301I): inactive
- odorant receptor agonist call (OR5M10 (Homo sapiens)): inactive
- odorant receptor agonist call (OR5M11 (Homo sapiens)): inactive
- odorant receptor agonist call (OR5M3 (Homo sapiens)): inactive
- odorant receptor agonist call (OR5M3 N3Y A156T): inactive

SMILES: C=Cc1cnccn1
- odorant receptor agonist call (OR5K3 (Homo sapiens)): inactive
- odorant receptor agonist call (OR5K4 (Homo sapiens)): inactive

SMILES: CCC1OC(C)=C(O)C1=O (stereo not drawn)
- odorant receptor agonist call (OR5K3 (Homo sapiens)): inactive
- odorant receptor agonist call (OR5K4 (Homo sapiens)): inactive
- odorant receptor agonist call (OR5L1 (Homo sapiens)): inactive
- odorant receptor agonist call (OR5L2 (Homo sapiens)): inactive
- odorant receptor agonist call (OR5M1 (Homo sapiens)): inactive
- odorant receptor agonist call (OR5M1 T295R M301I): inactive
- odorant receptor agonist call (OR5M10 (Homo sapiens)): inactive
- odorant receptor agonist call (OR5M11 (Homo sapiens)): inactive
- odorant receptor agonist call (OR5M3 (Homo sapiens)): active
- odorant receptor agonist call (OR5M3 N3Y A156T): inactive

SMILES: CCC1OC(=O)C(O)=C1C (stereo not drawn)
- odorant receptor agonist call (OR5K3 (Homo sapiens)): inactive
- odorant receptor agonist call (OR5K4 (Homo sapiens)): inactive
- odorant receptor agonist call (OR5L1 (Homo sapiens)): inactive
- odorant receptor agonist call (OR5L2 (Homo sapiens)): inactive
- odorant receptor agonist call (OR5M1 (Homo sapiens)): inactive
- odorant receptor agonist call (OR5M1 T295R M301I): inactive
- odorant receptor agonist call (OR5M10 (Homo sapiens)): inactive
- odorant receptor agonist call (OR5M11 (Homo sapiens)): inactive
- odorant receptor agonist call (OR5M3 (Homo sapiens)): inactive
- odorant receptor agonist call (OR5M3 N3Y A156T): inactive

SMILES: Cc1cnc(C)c(C)n1
- odorant receptor agonist call (OR5K3 (Homo sapiens)): inactive
- odorant receptor agonist call (OR5K4 (Homo sapiens)): inactive
- odorant receptor agonist call (OR5L1 (Homo sapiens)): inactive
- odorant receptor agonist call (OR5L2 (Homo sapiens)): inactive
- odorant receptor agonist call (OR5M1 (Homo sapiens)): inactive
- odorant receptor agonist call (OR5M1 T295R M301I): inactive
- odorant receptor agonist call (OR5M10 (Homo sapiens)): inactive
- odorant receptor agonist call (OR5M11 (Homo sapiens)): inactive
- odorant receptor agonist call (OR5M3 (Homo sapiens)): inactive
- odorant receptor agonist call (OR5M3 N3Y A156T): inactive
